# Laboratory results: ChEMBL document CHEMBL1149410, “Discovery of a potent phenolic N1-benzylidene-pyridinecarboxamidrazone selective against Gram-positive bacteria” (Bioorg Med Chem Lett, 2006)
# Active and inactive are the calls of the source. The calls are words filed in the database; no cut-off is given here.
# Tests used:
# PBMC [1] = assay: Toxicity towards human mononuclear leucocytes at 1 mM; format: cell-based; conditions: 1000 µM
# Procedure, shortened: (§1)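 Human mononuclear leucocytes were exposed to compound for 1 h, then held in compound-free medium for 18 h. Cell death was scored by trypan blue exclusion and reported as % leucocyte death. The test concentration was 1 mM, or 0.5 mM where solubility limited it.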
# [2] = tested on: Mycolicibacterium fortuitum; assay: Antibacterial activity against Mycobacterium fortuitum; format: functional, organism-based
# Procedure, shortened: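 The Mycobacterium fortuitum reference strain NCTC 10394 was screened for a zone of inhibition on Columbia agar supplemented with horse blood. Compounds were also screened at a single concentration in Middlebrook 7H9 broth with glycerol and ADC enrichment. The MIC was determined in broth when a zone or single-concentration activity was seen.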
# Staphylococcus aureus [3] = assay: Antibacterial activity against 10 clinical isolate methicillin-resistant strains of Staphylococcus aureus; format: functional
# Procedure, shortened: (§2)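 Agar dilution MIC on Mueller–Hinton agar. Bacteria were spotted with a multipoint inoculator and plates incubated at 37 °C for 18 h. MIC was taken as the lowest concentration inhibiting growth. The panels covered clinical MRSA isolates, methicillin-sensitive S. aureus, enterococci, Gram-negative bacteria and vancomycin-resistant enterococci.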
# [4] = tested on: Staphylococcus haemolyticus; assay: Antibacterial activity against clinical isolate of Staphylococcus haemolyticus; format: functional
# Procedure, shortened: (§3)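 Agar dilution MIC on Mueller–Hinton agar, with a multipoint inoculator spotting the organisms. The MIC was the lowest concentration that inhibited growth after 18 h at 37 °C.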
# Escherichia coli [5] = assay: Antibacterial activity against Escherichia coli W3110 R-; format: functional; procedure, shortened: as §2
# Escherichia coli [6] = assay: Antibacterial activity against Escherichia coli W3110 R+; format: functional; procedure, shortened: as §2
# Klebsiella pneumoniae = assay: Antibacterial activity against Klebsiella pneumoniae 327; format: functional; procedure, shortened: as §2
# Staphylococcus aureus [7] = assay: Antibacterial activity against methicillin-sensitive Staphylococcus aureus NCTC 6571; format: functional; procedure, shortened: as §2
# Staphylococcus aureus [8] = assay: Antibacterial activity against methicillin-sensitive Staphylococcus aureus NCTC 10788; format: functional; procedure, shortened: as §2
# Staphylococcus aureus [9] = assay: Antibacterial activity against methicillin-sensitive Staphylococcus aureus Cowan 1; format: functional; procedure, shortened: as §2
# Enterococcus faecium [10] = assay: Antibacterial activity against Enterococcus faecium ACTCC 10541; format: functional; procedure, shortened: as §3
# Enterococcus faecium [11] = assay: Antibacterial activity against Enterococcus faecium NCTC 7171; format: functional; procedure, shortened: as §3
# Enterococcus faecalis [12] = assay: Antibacterial activity against Enterococcus faecalis NCTC 5957; format: functional; procedure, shortened: as §3
# Enterococcus faecalis [13] = assay: Antibacterial activity against Enterococcus faecalis isolate 1; format: functional; procedure, shortened: as §3
# Serratia marcescens = assay: Antibacterial activity against Serratia marcescens 4444; format: functional; procedure, shortened: as §2
# Pseudomonas aeruginosa = assay: Antibacterial activity against Pseudomonas aeruginosa NCTC 6749; format: functional; procedure, shortened: as §2
# [14] = tested on: Stenotrophomonas maltophilia; assay: Antibacterial activity against Stenotrophomonas maltophilia NCTC 10257; format: functional; procedure, shortened: as §2
# Enterobacter cloacae = assay: Antibacterial activity against Enterobacter cloacae NCTC 11582; format: functional; procedure, shortened: as §2
# [15] = tested on: Bordetella bronchiseptica; assay: Antibacterial activity against Bordetella bronchiseptica NCTC 8344; format: functional; procedure, shortened: as §2
# Enterococcus [16] = assay: Antibacterial activity against vancomycin-resistant Enterococcus 3001562; format: functional; procedure, shortened: as §2
# Enterococcus [17] = assay: Antibacterial activity against vancomycin-resistant Enterococcus 3002043; format: functional; procedure, shortened: as §2
# Enterococcus [18] = assay: Antibacterial activity against vancomycin-resistant Enterococcus 3002066; format: functional; procedure, shortened: as §2
# Enterococcus [19] = assay: Antibacterial activity against vancomycin-resistant Enterococcus 3005323; format: functional; procedure, shortened: as §2
# Enterococcus [20] = assay: Antibacterial activity against vancomycin-resistant Enterococcus 3005426; format: functional; procedure, shortened: as §2
# Enterococcus [21] = assay: Antibacterial activity against vancomycin-resistant Enterococcus 3005353; format: functional; procedure, shortened: as §2
# Enterococcus [22] = assay: Antibacterial activity against vancomycin-resistant Enterococcus 3102095; format: functional; procedure, shortened: as §2
# Enterococcus faecalis [23] = assay: Antibacterial activity against Enterococcus faecalis isolate 2; format: functional; procedure, shortened: as §2
# Enterococcus faecalis [24] = assay: Antibacterial activity against Enterococcus faecalis isolate 3; format: functional; procedure, shortened: as §2
# Enterococcus faecalis [25] = assay: Antibacterial activity against Enterococcus faecalis isolate 4; format: functional; procedure, shortened: as §3
# Enterococcus faecalis [26] = assay: Antibacterial activity against Enterococcus faecalis isolate 5; format: functional; procedure, shortened: as §3
# [27] = tested on: Mycobacterium tuberculosis; assay: Antibacterial activity against Mycobacterium tuberculosis H37Rv at 6.25 ug/ml; format: functional
# Procedure, shortened: (§4)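 Inhibition of M. tuberculosis H37Rv (ATCC 27294) growth was tested in BACTEC 12B medium. Percent inhibition was recorded at a fixed concentration, and MIC was also determined.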
# PBMC [28] = assay: Toxicity towards human mononuclear leucocytes at 0.5 mM; format: cell-based; conditions: 500 µM; procedure, shortened: as §1
# [29] = tested on: Mycobacterium tuberculosis; assay: Antibacterial activity against Mycobacterium tuberculosis H37Rv; format: functional; procedure, shortened: as §4
smiles,measurement,setting,value
CC(C)(C)c1cc(C=O)c(O)c(C(C)(C)C)c1,Activity,PBMC [1],32.7%
CC(C)(C)c1cc(/C=N/N=C(\N)c2cccnc2)c(O)c(C(C)(C)C)c1,Activity,[2],inactive
same,MIC,Staphylococcus aureus [3],inactive
CN[C@H](CC(C)C)C(=O)N[C@H]1C(=O)N[C@@H](CC(N)=O)C(=O)N[C@H]2C(=O)N[C@H]3C(=O)N[C@H](C(=O)N[C@H](C(=O)O)c4cc(O)cc(O)c4-c4cc3ccc4O)[C@H](O)c3ccc(c(Cl)c3)Oc3cc2cc(c3O[C@@H]2O[C@H](CO)[C@@H](O)[C@H](O)[C@H]2O[C@H]2C[C@](C)(N)[C@H](O)[C@H](C)O2)Oc2ccc(cc2Cl)[C@H]1O [VANCOMYCIN],MIC,[4],8 µg/mL
same,MIC,Escherichia coli [5],> 16 µg/mL
same,MIC,Escherichia coli [6],> 16 µg/mL
same,MIC,Klebsiella pneumoniae,> 16 µg/mL
same,MIC,Staphylococcus aureus [7],0.12 µg/mL
same,MIC,Staphylococcus aureus [8],0.25 µg/mL
same,MIC,Staphylococcus aureus [9],0.12 µg/mL
same,MIC,Enterococcus faecium [10],0.12 µg/mL
same,MIC,Enterococcus faecium [11],0.12 µg/mL
same,MIC,Enterococcus faecalis [12],0.25 µg/mL
same,MIC,Enterococcus faecalis [13],0.12 µg/mL
same,MIC,Serratia marcescens,> 16 µg/mL
same,MIC,Pseudomonas aeruginosa,> 16 µg/mL
same,MIC,[14],> 16 µg/mL
same,MIC,Enterobacter cloacae,> 16 µg/mL
same,MIC,[15],> 16 µg/mL
same,MIC,Enterococcus [16],4 µg/mL
same,MIC,Enterococcus [17],4 µg/mL
same,MIC,Enterococcus [18],4 µg/mL
same,MIC,Enterococcus [19],> 16 µg/mL
same,MIC,Enterococcus [20],4 µg/mL
same,MIC,Enterococcus [21],> 16 µg/mL
same,MIC,Enterococcus [22],> 16 µg/mL
same,MIC,Staphylococcus aureus [3],0.05 µg/mL
same,MIC,Enterococcus faecalis [23],0.25 µg/mL
same,MIC,Enterococcus faecalis [24],0.25 µg/mL
same,MIC,Enterococcus faecalis [25],16 µg/mL
same,MIC,Enterococcus faecalis [26],2 µg/mL
CC(C)(C)c1cc(/C=N/N=C(\N)c2ccncc2)c(O)c(C(C)(C)C)c1,MIC,[4],2 µg/mL
same,MIC,Escherichia coli [5],inactive
same,MIC,Escherichia coli [6],inactive
same,MIC,Klebsiella pneumoniae,inactive
same,inhibition at 6.25 µg/mL,[27],100%
same,Activity,[2],inactive
same,Activity,PBMC [28],100%
same,MIC,Staphylococcus aureus [7],2 µg/mL
same,MIC,Staphylococcus aureus [8],2 µg/mL
same,MIC,Staphylococcus aureus [9],2 µg/mL
same,MIC,Enterococcus faecium [10],2 µg/mL
same,MIC,Enterococcus faecium [11],2 µg/mL
same,MIC,Enterococcus faecalis [12],2 µg/mL
same,MIC,Enterococcus faecalis [13],2 µg/mL
same,MIC,Serratia marcescens,inactive
same,MIC,Pseudomonas aeruginosa,inactive
same,MIC,[14],inactive
same,MIC,Enterobacter cloacae,inactive
same,MIC,[15],inactive
same,MIC,Enterococcus [16],2 µg/mL
same,MIC,Enterococcus [17],2 µg/mL
same,MIC,Enterococcus [18],2 µg/mL
same,MIC,Enterococcus [19],2 µg/mL
same,MIC,Enterococcus [20],2 µg/mL
same,MIC,Enterococcus [21],2 µg/mL
same,MIC,Enterococcus [22],2 µg/mL
same,MIC,[29],6.25 µg/mL
same,MIC,Staphylococcus aureus [3],2 µg/mL
same,MIC,Enterococcus faecalis [23],2 µg/mL
same,MIC,Enterococcus faecalis [24],4 µg/mL
same,MIC,Enterococcus faecalis [25],2 µg/mL
same,MIC,Enterococcus faecalis [26],2 µg/mL
N/C(=N\N=C\c1cc(I)cc(I)c1O)c1ccncc1,MIC,Staphylococcus aureus [3],10 µg/mL
COc1cc([N+](=O)[O-])cc(/C=N/N=C(\N)c2ccncc2)c1O,Activity,[2],inactive
same,MIC,Staphylococcus aureus [3],inactive
CC(C)(C)c1cc(/C=N/N=C(\N)c2cnccn2)c(O)c(C(C)(C)C)c1,Activity,[2],inactive
same,MIC,Staphylococcus aureus [3],inactive
CC(C)(C)c1cc(/C=N/N=C(\N)c2ccccn2)c(O)c(C(C)(C)C)c1,Activity,[2],inactive
same,MIC,Staphylococcus aureus [3],inactive
N/C(=N\N=C\c1cc([N+](=O)[O-])cc(Br)c1O)c1ccncc1,MIC,Staphylococcus aureus [3],inactive
CC(C)(C)c1cc(/C=N/N=C(\N)c2ccncc2)cc(C(C)(C)C)c1O,MIC,[4],inactive
same,MIC,Escherichia coli [5],inactive
same,MIC,Escherichia coli [6],inactive
same,MIC,Klebsiella pneumoniae,inactive
same,inhibition at 6.25 µg/mL,[27],75%
same,Activity,[2],inactive
same,MIC,Staphylococcus aureus [7],> 256 µg/mL
same,MIC,Staphylococcus aureus [8],inactive
same,MIC,Staphylococcus aureus [9],inactive
same,MIC,Enterococcus faecium [10],inactive
same,MIC,Enterococcus faecium [11],inactive
same,MIC,Enterococcus faecalis [12],inactive
same,MIC,Enterococcus faecalis [13],inactive
same,MIC,Serratia marcescens,inactive
same,MIC,Pseudomonas aeruginosa,inactive
same,MIC,[14],inactive
same,MIC,Enterobacter cloacae,inactive
same,MIC,[15],inactive
same,MIC,Staphylococcus aureus [3],> 256 µg/mL
N/C(=N\N=C\c1c(O)cc(O)cc1O)c1ccncc1,Activity,[2],inactive
same,MIC,Staphylococcus aureus [3],inactive
CC(C)(C)c1cc(/C=N/N=C(\N)c2ccc3ccccc3n2)c(O)c(C(C)(C)C)c1,Activity,[2],inactive
same,MIC,Staphylococcus aureus [3],inactive
N/C(=N\N=C\c1ccc(O)c(O)c1)c1ccncc1,Activity,[2],inactive
same,MIC,Staphylococcus aureus [3],inactive
NNC(=O)c1ccncc1 [ISONIAZID],Activity,PBMC [1],12.4%
COc1ccc(/C=N/N=C(\N)c2ccncc2)c(O)c1,Activity,[2],inactive
same,MIC,Staphylococcus aureus [3],inactive
Cc1cc(C)c(O)c(/C=N/N=C(\N)c2ccncc2)c1,MIC,Staphylococcus aureus [3],inactive
N/C(=N\N=C\c1cc([N+](=O)[O-])ccc1O)c1ccncc1,Activity,[2],inactive
same,MIC,Staphylococcus aureus [3],20 µg/mL
N/C(=N\N=C\c1ccc(O)c(O)c1O)c1ccncc1,Activity,[2],inactive
same,MIC,Staphylococcus aureus [3],30 µg/mL
N/C(=N\N=C\c1ccccc1O)c1ccncc1,Activity,PBMC [1],11.7%
same,MIC,Staphylococcus aureus [3],inactive
N/C(=N\N=C\c1cc(O)c(O)cc1O)c1ccncc1,Activity,[2],inactive
same,MIC,Staphylococcus aureus [3],20 µg/mL
COc1cccc(/C=N/N=C(\N)c2ccncc2)c1O,Activity,[2],inactive
same,MIC,Staphylococcus aureus [3],inactive
CC(=O)Oc1c(/C=N/N=C(\N)c2ccncc2)cc(C(C)(C)C)cc1C(C)(C)C,Activity,[2],inactive
same,MIC,Staphylococcus aureus [3],4 µg/mL
N/C(=N\N=C\c1cc(Br)cc([N+](=O)[O-])c1O)c1ccncc1,Activity,[2],inactive
same,MIC,Staphylococcus aureus [3],inactive
N/N=C(/N)c1ccncc1,Activity,PBMC [1],13.8%
N/C(=N\N=C\c1cccc(O)c1O)c1ccncc1,Activity,[2],inactive
same,MIC,Staphylococcus aureus [3],inactive
COc1c(/C=N/N=C(\N)c2ccncc2)cc(C(C)(C)C)cc1C(C)(C)C,MIC,Staphylococcus aureus [3],inactive
